TAAR1 antag = antagonists of human TAAR1 | CHO RD-HGA16 TAAR1, Fluo-8 calcium fluorescence, antagonist | inhibition, % at 3 µM | actives 1.5% (n = 360,000) | AID 624466;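 active means inhibition above a per-plate cutoff, the mean inhibition of test compounds on that plate plus 3 SD, cut at about 49% in these data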
Target sequence (Q96RJ0 whole entry, looked up): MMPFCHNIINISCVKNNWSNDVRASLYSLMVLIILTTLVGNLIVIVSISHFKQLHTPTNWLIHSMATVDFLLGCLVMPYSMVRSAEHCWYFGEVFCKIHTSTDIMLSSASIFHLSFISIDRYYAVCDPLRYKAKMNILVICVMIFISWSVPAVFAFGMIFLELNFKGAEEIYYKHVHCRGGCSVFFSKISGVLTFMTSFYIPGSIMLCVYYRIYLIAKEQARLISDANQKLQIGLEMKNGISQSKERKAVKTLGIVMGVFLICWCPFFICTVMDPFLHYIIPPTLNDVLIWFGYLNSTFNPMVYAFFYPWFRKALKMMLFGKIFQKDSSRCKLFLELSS
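Test system: hTAAR1-expressing CHO RD-HGA16 cells, Gα16-coupled; Probe or stimulus: EC80 β-phenethylamine stimulus; Compound dosing: single nominal final test compound concentration of 3 µM; Timing: 140 s kinetic read after compound, 140 s after agonist; Signal: Fluo-8 calcium-sensitive fluorescence; Measure: % inhibition of agonist calcium response; Controls: DMSO and EC80 PEA controls.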
TAAR1 ag = agonists of human TAAR1 | activation, % at 3 µM | Q96RJ0 | CHO RD-HGA16 TAAR1, Fluo-8 calcium fluorescence; vehicle wells 0%, saturating PEA agonist 100% | actives 0.99% (n = 360,000);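 active means activation above the mean activation of all test compounds in the run plus 3 SD, cut at about 38% in these data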
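Benchmarks: low control DMSO, high control PEA (EC100); System: CHO RD-HGA16 cells carrying human TAAR1 plus Gα16; Detection: Fluo-8 fluorescence, 5 s baseline then 140 s kinetic read; Schedule: 17-24 h plating, Fluo-8 75 min 37 °C, 30 min RT; Read-out basis: % activation from peak over basal fluorescence ratio, DMSO-to-PEA scaled.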
V1aR counter = counter-screen for oxytocin receptor agonists: human V1a receptor agonists; P37288; actives 0.25% (n = 320,000); CHO-V1R cells, Fluo-8 calcium fluorescence, agonist mode; 0% DMSO, 100% 3 nM vasopressin; AID 2797; activation, % at 3 µM;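 active means activation above the mean activation of all tested compounds plus 3 SD, per screening run, cut at about 20% in these data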;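 further: signal is peak over basal fluorescence ratio across a 100 second FLIPR read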
OXTR agonist = human OXTR agonism; P30559; CHO-OTR cells, Fluo-8 calcium fluorescence; normalized: DMSO 0%, oxytocin 100%; activation, % at 3 µM; actives 0.32% (n = 320,000);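 active means activation above the mean of all tested compounds plus 3 SD, cutoff set per screening run, cut at about 20% in these data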;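 further: peak over basal fluorescence ratio from a 100 s FLIPR kinetic read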
Target sequence (P30559 whole entry, looked up): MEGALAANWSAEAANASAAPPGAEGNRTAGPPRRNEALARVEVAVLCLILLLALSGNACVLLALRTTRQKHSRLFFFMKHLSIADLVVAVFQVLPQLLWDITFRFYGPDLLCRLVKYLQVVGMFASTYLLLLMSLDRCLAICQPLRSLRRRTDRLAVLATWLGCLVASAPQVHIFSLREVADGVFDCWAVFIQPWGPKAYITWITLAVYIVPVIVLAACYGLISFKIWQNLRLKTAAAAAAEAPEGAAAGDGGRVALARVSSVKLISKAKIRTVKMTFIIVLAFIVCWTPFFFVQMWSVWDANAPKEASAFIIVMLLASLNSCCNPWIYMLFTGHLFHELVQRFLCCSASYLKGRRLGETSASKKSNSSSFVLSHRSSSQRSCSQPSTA
OXTR potentiator = human OXTR potentiation; AID 2445; actives 0.061% (n = 320,000); CHO-OTR cells, Fluo-8 calcium fluorescence, potentiator mode; 0% = oxytocin EC15, 100% = EC100; P30559; activation, % at 3 µM;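 active means activation above that plate's cutoff, the mean activation of tested compounds plus 3 SD, cut at about 6.6% in these data, passing the limit was not always enough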
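Replication – single well per compound, singlicate · Assay system – CHO cell line stably expressing human OTR · Timing – 6 min pre-incubation, 100 s read · Measure – normalized max/min fluorescence ratio, % activation · Doses – 3.0 µM, one dose · Detection – Fluo-8 calcium dye fluorescence · Probe or stimulus – oxytocin near EC15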
Each line names hits and unclear results; the compound was inactive in the other large screens. Compounds with a hit are over-represented: about 2.3% of the library has one in this group of screens.

COc1ccccc1Cc1c(-c2cccc(Br)c2)nc2ccc(C)cn12	none (no result: V1aR counter, OXTR agonist, OXTR potentiator)
Oc1ccc(C(c2nnnn2C2CCCC2)N2CCc3ccccc3C2)cc1 (stereo not drawn)	TAAR1 antag 84, TAAR1 ag 82
CC(C)(C)NS(=O)(=O)c1ccc(CCC(=O)Nc2cc(Cl)ccc2Oc2ccccc2)cc1	none
Cc1nn(-c2ccccc2)c(N2CCCC2)c1/C=N/NC(=O)c1cc(-c2cccnc2)nc2ccccc12	TAAR1 antag 51.0
Cc1cccc(N2CCN(C(=O)C3CCN(S(=O)(=O)c4cccc5nsnc45)CC3)CC2C)c1 (stereo not drawn)	TAAR1 antag 59.7
O=C(N/N=C/c1ccc(F)cc1)c1cccc(NC(=O)c2ccccc2Cl)c1	TAAR1 antag 54
COc1ccc(-n2nc(C(=O)NCC(=O)N3CCCCCC3)c3ccccc3c2=O)cc1OC	none
C#CCOCCOCCOCCNc1nc(N2CCN(C(=O)CCCCCCCCCCNC(=O)[C@H](CCCCN)n3cc(C[C@@H](C)CC)nn3)CC2)nc(N2CCN(C(=O)CCCCCCCCCCNC(=O)[C@H](CCCN=C(N)N)n3cc(C[C@@H](C)CC)nn3)CC2)n1	none (no result: TAAR1 antag, TAAR1 ag)
CC(C)=CCc1c(O)ccc2c1OC(c1ccc(O)c(O)c1)CC2=O (stereo not drawn)	TAAR1 antag 57.2
CC(=O)Nc1cccc(NC(=O)c2ccc3c(c2)CCN3S(=O)(=O)c2ccccc2)c1	TAAR1 antag 50
Cc1ccc(CNS(=O)(=O)c2ccc(C(F)(F)F)cc2)n1C	none
CN(c1ccccc1)S(=O)(=O)c1ccc(NC(=O)c2nc(S(C)(=O)=O)ncc2Cl)cc1	TAAR1 antag 49
COc1cc(OC)c(C2CC(=O)N3CN(C)CSC3=C2C#N)cc1OC (stereo not drawn)	none
Cc1ccc(CNC(=O)C2COc3ccccc3O2)cc1 (stereo not drawn)	none
COC(=O)c1ccc(N2C(c3ccsc3)=Cc3cc4c(cc3C2CC(=O)c2ccco2)OCO4)cc1 (stereo not drawn)	none (no result: V1aR counter, OXTR agonist, OXTR potentiator)
O=C(Nc1ccccc1N1CCOCC1)C1(c2ccc(Cl)cc2)CCC1	TAAR1 ag 41.1
OC(CNCCc1ccc(Cl)cc1)COc1ccc2ccccc2c1 (stereo not drawn)	TAAR1 ag 41.9 (no result: V1aR counter, OXTR agonist, OXTR potentiator)
COc1ccc(NS(=O)(=O)c2ccc(C(=O)N(C)Cc3ccc(C)o3)cc2)cc1	TAAR1 ag 49.4, V1aR counter 26.8, OXTR agonist 27.0
N#CC1=C(N)NC(SCC(=O)c2ccc(Cl)cc2)=C(C#N)C12CCCC2	TAAR1 antag 51.1
O=C(Nc1nnc(-c2ccccc2)o1)c1nc2ccccc2s1	TAAR1 ag 154.4, V1aR counter 83.1, OXTR agonist 87.5
CCC1CN(C(=O)N2CCC(C(=O)NCc3ccccc3OC)CC2)c2ccccc2O1 (stereo not drawn)	none
Oc1ccc(CCNc2ncnc3ccc(Cl)cc23)cc1	TAAR1 antag 51.1
Cc1ccc(C(OCC(O)CNCc2ccc(F)cc2)c2ccccc2)cc1 (stereo not drawn)	TAAR1 ag 40.1
Cc1ccc(C)c(OCC(=O)N(C)CC(=O)Nc2ccc(Cl)c(C(F)(F)F)c2)c1	none
O=C(O)c1cc2nc(-c3cccs3)cc(C(F)(F)F)n2n1	none
CC(=O)c1cccc(NC(=O)Nc2cccs2)c1	TAAR1 ag 42.4
CCN(CC)S(=O)(=O)c1cccc(C(=O)N/N=C/c2ccc([N+](=O)[O-])o2)c1	none
O=C(COC(=O)c1ccc(N2CCOCC2)c([N+](=O)[O-])c1)Nc1ccc2c(c1)OCO2	none
COc1ccc(C(CNC(=O)c2nn(-c3ccccc3)c(=O)c3ccccc23)N2CCOCC2)cc1 (stereo not drawn)	none (no result: V1aR counter, OXTR agonist, OXTR potentiator)
CCOC(=O)C1=C(N)N2C(=O)C(C)SC2=C(C(=O)OCC)C1c1ccccc1 (stereo not drawn)	none
CC(C)(C)[C@H]1COC(=O)[C@@H](Cc2ccc(F)cc2)C/C=C\C[C@@H](CC(=O)N[C@H](CO)Cc2ccccc2)C(=O)N1	none
COc1cccc(NC(=O)CCc2nc(-c3ccccc3F)no2)c1	none
O=c1cc(-c2ccccc2)oc2cc(O)ccc12	none (no result: V1aR counter, OXTR agonist, OXTR potentiator)
CCN=C1SC(CC(=O)Nc2ccc3c(c2)OCO3)C(=O)N1CC (stereo not drawn)	TAAR1 antag 59
COc1cccc(N(CC(=O)NCc2ccco2)C(=O)CCC(=O)Nc2nccs2)c1	none
OC(CNCCc1ccccc1)COc1ccc(OCC(O)CNCCc2ccccc2)cc1 (stereo not drawn)	none
CCOC(=O)Cc1cc(=O)[nH]c(/N=C(\N)Nc2ccc(C)c(C)c2)n1	none
Oc1cccc(Nc2nc(-c3ccccc3)nc3ccccc23)c1	none
CCN1C(=O)C(CC(=O)Nc2ccc(OC)cc2)N(CCc2ccccc2)C1=S (stereo not drawn)	none
O=C(CNC(=O)c1ccccn1)N/N=C/c1ccccc1	TAAR1 ag 40.3
O=C1C=CC(=NN=C(c2ccccc2)c2ccccc2)C=C1	none (no result: V1aR counter, OXTR agonist, OXTR potentiator)
Cc1[nH]n(-c2ccccc2)c(=O)c1N=Nc1nccs1	TAAR1 ag 41.9
Cc1cc(C)c(C#N)c(SCC(O)COc2ccc(Br)cc2)n1 (stereo not drawn)	TAAR1 antag 56.2
O=C(COc1ccccc1)Nc1ccc(CSc2ccccc2)cc1	TAAR1 antag 50.8
Cc1ccc2nc(-c3ccccc3)c(Cc3cccc(Cl)c3)n2c1	none (no result: V1aR counter, OXTR agonist, OXTR potentiator)
O=C(Nc1ccc(Cl)c(Cl)c1)N(CCCN1CCOCC1)Cc1cccs1	TAAR1 ag 45.6
Cc1ccc(S(=O)(=O)N2CCOCC2)cc1C(=O)NC(=S)N1CC(C)CC(C)C1 (stereo not drawn)	TAAR1 ag 38.8
COc1ccc(OC)c(-c2cc(C3CCN(c4cc(Cl)nc(N)n4)CC3)[nH]n2)c1	TAAR1 antag 56
CCNC(=O)NC(=O)COC(=O)CCc1nc(=O)c2ccccc2n1C	none
O=C1c2ccccc2-c2onc3ccc(N4CCCC4)c1c23	none (no result: V1aR counter, OXTR agonist, OXTR potentiator)
O=C(Nc1ccncc1)Nc1ccc(F)c(Cl)c1	TAAR1 ag 49
O=C(NCCN1CCOCC1)c1ccc(N2CCCC2)c([N+](=O)[O-])c1	none
COCCN1Cc2cccc(C(=O)Nc3cccc(-c4nc5ccccc5[nH]4)c3)c2C1=O	TAAR1 antag 61
N#Cc1c(N)[nH]c(C(=O)c2ccccc2)c1-c1ccc(Br)cc1	none (no result: V1aR counter, OXTR agonist, OXTR potentiator)
CCc1ccc(N(C(=O)CNC(=O)c2ccco2)C(C(=O)NCC2CCCO2)c2ccccc2)cc1 (stereo not drawn)	none
CN(CC(=O)Nc1cccc(F)c1)CC(=O)Nc1cccc2ccccc12	TAAR1 antag 58.8, TAAR1 ag 45.8
O=C(C1=C(O)C(=O)N(c2nccs2)C1c1ccccc1)c1cc2ccccc2o1 (stereo not drawn)	V1aR counter 185.6, OXTR agonist 20.1
O=C(CCCCCn1c(=S)[nH]c2ccc(N3CCOCC3)cc2c1=O)NCc1ccccc1Cl	none
O=C(/C=C/c1cccs1)N1CCC2(CC1)Oc1ccc(Cl)cc1C(=O)C21CC(c2cccnc2)=NO1 (stereo not drawn)	TAAR1 antag 53
